Most compounds without a hit are left out; they make up all but 2.4% or so of the library.
S1P4 antagonist = blocks the human S1P4 receptor | S1P4-expressing cells, antagonist mode, reporter read-out | inhibition, % at 4.98 µM | 220,000 tested, 0.26% active; in the data active = inhibition above about 29%;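 note: 0% = wells stimulated with agonist and 100% = vehicle wells without agonist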
NPY-Y2 antag = blocks the human neuropeptide Y Y2 receptor; NPY-Y2 expressing cells, antagonist mode; inhibition, % at 2.7 µM; 140,000 tested, 0.99% active;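 note: 0% = vehicle with agonist challenge and 100% = reference antagonist with challenge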
Target sequence (P49146 whole entry, looked up): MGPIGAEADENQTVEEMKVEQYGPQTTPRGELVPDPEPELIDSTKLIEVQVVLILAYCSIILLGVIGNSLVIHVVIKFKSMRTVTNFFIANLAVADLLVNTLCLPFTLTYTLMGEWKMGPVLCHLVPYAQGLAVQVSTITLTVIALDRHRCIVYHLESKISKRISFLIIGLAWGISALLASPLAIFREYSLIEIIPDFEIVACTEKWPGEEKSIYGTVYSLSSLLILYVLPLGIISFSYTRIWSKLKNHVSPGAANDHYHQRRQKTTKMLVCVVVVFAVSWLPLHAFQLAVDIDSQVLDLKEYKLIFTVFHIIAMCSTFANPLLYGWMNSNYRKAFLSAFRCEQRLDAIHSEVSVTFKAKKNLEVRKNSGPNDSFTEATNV
S1P4 ag = agonists of human S1P4 receptor; O95977; S1P4-expressing cell line, agonist reporter assay; activation, % at 4.98 µM; 220,000 tested, 0.35% active; in the data active = activation above about 11%;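 note: 0% = DMSO vehicle and 100% = reference agonist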
NPY Y1 blocker = blocks the human neuropeptide Y Y1 receptor. inhibition, % at 3.6 µM. 200,000 tested, 1% active. AID 1040. P25929. HEK293-CNG Y1 cells, membrane potential fluorescence; NPY at EC95, then isoproterenol;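 active = inhibition above the campaign mean inhibition of all tested compounds plus 3 SD, cut at about 20% in these data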;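 note: 0% = DMSO wells given NPY plus isoproterenol and 100% = isoproterenol alone without NPY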
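Material: HEK293 Y1/CNG channel cell line; also added: NPY (25 nM), isoproterenol (1 µM), Ro 20-1724 (25 µM); doses: one concentration, 3.6 µM, in 0.4% DMSO; schedule: compound incubation 1 h at room temperature, readout 45 min post-stimulation; technique: membrane potential fluorescence; measure: fluorescence ratio normalized to % inhibition between controls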
NPY2 pot ag = potentiates or activates human NPY-Y2 receptor; P49146; activation, % at 3.6 µM; 220,000 tested, 0.45% active; cells expressing NPY-Y2, potentiator/agonist read-out; in the data active = activation above about 27%;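 note: cells stimulated with NPY near EC25 plus isoproterenol at EC100; 0% = vehicle plus submaximal agonist and 100% = vehicle plus saturating agonist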
NPY1 pot ag = potentiators or agonists of human neuropeptide Y receptor Y1 | 220,000 tested, 0.37% active | NPY-Y1 expressing cells, potentiator/agonist activation | activation, % at 3.6 µM; in the data active = activation above about 33%, passing the limit was not always enough;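 note: cells stimulated with NPY at EC10 then isoproterenol at EC100; 0% = low agonist plus stimulus and 100% = saturating agonist plus stimulus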
NPY1 antag conf = confirmation of human neuropeptide Y receptor Y1 antagonists; shares compounds with NPY Y1 blocker; HEK293-CNG NPY-Y1, membrane potential fluorescence, cAMP; NPY challenge against isoproterenol-raised cAMP; inhibition, % at 3.6 µM; 1,200 tested, 21% active; AID 1254; in the data active = inhibition above about 20%;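 note: 0% = vehicle with agonist plus stimulus and 100% = stimulus alone without agonist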
NPY2 antag ctr = counter-screen for NPY-Y1 antagonists: human NPY-Y2 antagonism. inhibition, % at 3.6 µM. 1,200 tested, 28% active. HEK293 NPY-Y2 CNG membrane potential fluorescence; cells given NPY, then isoproterenol. shares compounds with NPY Y1 blocker;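 note: 0% = DMSO with agonist challenge and 100% = reference antagonist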
* = called active by the depositor; . = not tested or not shown. Cut-off read from the data, not from the text of the source, unless noted: active = inhibition above about 17%; inactive = the rest.

SMILES	S1P4 antagonist	NPY-Y2 antag	S1P4 ag	NPY Y1 blocker	NPY2 pot ag	NPY1 pot ag	NPY1 antag conf	NPY2 antag ctr
CCN(CC)S(=O)(=O)c1cccc(NC(=O)c2ccc(C#N)cc2)c1	-7.4	.	0.4	22.2*	-23.5	-13.6	-0.7	2.7
O=C(C1CCCN1S(=O)(=O)c1ccc(Cl)cc1)N1CCOCC1 (centres undefined)	-7.0	1.8	0.6	1.6	10.8	-0.9	.	.
O=C(c1c[nH]c2ccc(S(=O)(=O)N3CCOCC3)cc2c1=O)N1CCCC1	3.5	0.4	-0.3	3.9	16.7	12.4	.	.
COc1cc2c(cc1Cl)/C(=C\CCN(C)C)c1ccccc1S2	-13.1	11.3	-1.5	29.1*	-18.7	-36.7	13.1	17.7*
CCN1CCN(C(=O)c2cnn3c(C(F)F)cc(-c4ccc(C)cc4)nc23)CC1	8.6	6.9	-0.6	17.7	-32.2	-49.5	.	.
O=C(O)CNC(=S)N(Cc1ccccc1)Cc1cccs1	-9.3	.	-3.7	8.4	-0.5	-2.7	.	.
CCOc1ccccc1C(=O)N[C@H](C(=O)Nc1ccc(OC)c(S(=O)(=O)N2CCOCC2)c1)C(C)C	-17.1	.	1.2	2.0	-0.5	17.5	.	.
COc1cccc(C2c3[nH]c4ccccc4c3CCN2CCCn2cccn2)c1 (centres undefined)	0.6	.	-1.5	9.5	-7.3	-3.6	.	.
CCCCOC(=O)c1ccc(NC(=S)NC(=O)c2c(Cl)cnn2CC)cc1	-27.7	4.5	-0.8	2.1	-5.8	-32.1	.	.
COc1cccc(-c2nn(-c3ccccc3)cc2CN(C)Cc2ccon2)c1	-2.8	.	-0.7	9.6	-9.2	12.2	.	.
O=C(O)c1ccc(N2CCCCS2(=O)=O)cc1	-16.9	.	1.6	2.1	11.0	13.7	.	.
CCc1ccccc1NNC(=O)c1snnc1C	1.8	.	1.6	.	13.1	0.2	.	.
Cc1cccc(NC(=O)Cn2c([N+](=O)[O-])cnc2C)c1C	-0.8	2.6	-0.5	-2.0	-6.5	-2.0	.	.
COc1cccc(C(=O)C2CCCN(Cc3cccn3-c3ccccn3)C2)c1 (centres undefined)	1.1	.	0.3	37.4*	-37.4	-46.3	34.8*	29.9*
COc1ccc(CCCC(=O)Nc2ccc(F)cc2)cc1	-3.0	1.0	0.7	-1.8	-7.5	11.0	.	.
Cc1ccnc(N2CCN(C(=O)CSc3nc4ccccc4nc3N3CCC(C)CC3)CC2)c1	0.0	.	0.9	23.8*	-7.8	-1.2	9.7	8.3
Cc1ccc(C(=O)NCCNc2nc3cc(C)c(C)cc3cc2C)cc1	-1.2	.	-0.5	32.9*	-13.9	-27.7	41.5*	65.1*
Cc1oc(-c2ccccc2)nc1Cn1cccc1C1=NC(c2ccccc2)CO1 (centres undefined)	-11.7	9.7	2.0	21.6*	0.0	18.4	21.3*	23.9*
Cc1cc(NC(=O)C2C3C(=O)N(Cc4ccc(Cl)cc4)C(C(=O)NC4CCCCC4)C34C=CC2(C)O4)no1 (centres undefined)	-18.2	-1.3	0.6	-0.4	15.4	21.0	.	.
CC(C)C(=O)c1ccc(O)c(O)c1	7.8	.	-0.8	.	-10.8	2.8	.	.
O=[N+]([O-])c1cccc(N/N=C/c2cccc(O)c2O)c1	5.1	.	1.9	-2.4	17.0	6.8	.	.
COc1ccc(Cc2n[nH]c(=S)n2N)cc1OC	-15.1	.	0.4	6.7	-7.8	-5.6	.	.
COCCNc1nc(SCc2ccccc2)nc2sc3c(c12)CCC3	-6.4	0.0	-0.7	26.5*	-19.0	-20.9	20.7*	22.4*
CCOC(=O)c1cc(-c2cccs2)nc2c1c(C)nn2-c1ccccn1	3.8	.	0.2	62.1*	-21.5	-27.1	47.3*	22.3*
Cc1c(C(c2cc3c(cc2Br)OCO3)c2c(C)n(C)n(-c3ccccc3)c2=O)c(=O)n(-c2ccccc2)n1C	-0.1	6.2	-0.4	29.2*	-14.8	13.4	2.6	8.4
SMILES	S1P4 antagonist	NPY-Y2 antag	S1P4 ag	NPY Y1 blocker	NPY2 pot ag	NPY1 pot ag	NPY1 antag conf	NPY2 antag ctr
Cc1cccc(Oc2cc(NC(=O)Cn3cnc([N+](=O)[O-])n3)cc([N+](=O)[O-])c2)c1	-10.6	-6.0	-0.5	-7.7	28.5	34.5	.	.
O=C(O)c1cc(-c2ccc3c(c2)OCO3)nc2ccccc12	-18.0	5.2	0.1	5.5	-5.4	1.9	.	.
COc1cccc2cc(C(C)=O)c(=O)oc12	-15.5	-0.8	1.3	-4.7	0.3	-2.9	.	.
Cc1ccsc1C(=O)C1CCCN(Cc2cccn2-c2ccc(Cl)cn2)C1 (centres undefined)	7.0	.	0.0	40.6*	-24.5	-35.7	41.7*	37.6*
Cc1cccc(C)c1NC(=S)N(Cc1ccccc1)Cc1cccs1	-1.2	.	-2.0	38.0*	-18.4	-27.9	17.1	20.1*
Cn1c(/C=C(\C#N)C(N)=S)ccc1-c1ccc(Br)cc1	0.4	.	3.8	-8.8	2.0	6.2	.	.
CC(C)N1C(=S)N(Cc2ccco2)C(=O)C1CC(=O)Nc1ccccc1 (centres undefined)	-17.3	.	3.1	74.2*	4.1	7.0	-0.7	-1.3
c1ccc2c(NC3CCCC3)nnc(NC3CCCC3)c2c1	-2.7	11.8	0.8	23.4*	-1.7	-0.8	1.1	34.9*
CN(C)CC(=O)c1ccc(-c2ccccc2)cc1	7.8	3.1	2.1	20.4*	-3.7	-22.2	1.6	7.4
COCCCNC(=S)NC1CCCCC1	-16.6	3.1	-0.2	-1.2	12.2	-12.0	.	.
Cc1ccc(C(C)C)c(OCCCN(C)Cc2ccccc2)c1	16.4	12.2	-1.1	32.5*	-10.7	-28.5	12.3	17.6*
Cc1ccc(C)n1-c1ccccc1N1CCCCC1	-4.4	.	-0.2	56.2*	12.4	8.7	3.0	3.1
CCc1nc(N2CCN(C(=O)c3ccccc3)CC2)c2c3c(sc2n1)CCCC3	15.1	.	1.0	21.8*	-8.4	-20.6	8.6	10.2
CCc1nnc(NC(=O)CCC(=O)N2CCN(C3c4ccccc4-c4ccccc43)CC2)s1	3.1	7.5	0.4	-0.4	7.1	4.5	.	.
CCN(CC)c1ccc(S(=O)(=O)N2CCOCC2)cc1NC(=O)CN1CCc2ccccc2C1	-17.7	.	0.7	23.1*	10.1	22.6	2.0	7.8
COc1ccc(C(c2c(C)n(C)n(-c3ccccc3)c2=O)c2c(C)n(C)n(-c3ccccc3)c2=O)cc1O	-0.8	.	-0.8	56.5*	-7.0	13.7	-0.6	0.0
COc1ccc(C2Nc3ccccc3C(=O)N2Cc2ccco2)cc1COc1ccc(NC(C)=O)cc1 (centres undefined)	-3.8	2.8	-1.6	2.8	-11.6	-11.5	.	.

Compound activity as filed in PubChem.
